Results published in ChEMBL document CHEMBL4261521, “Synthesis of benzo[d]thiazole-hydrazone analogues: molecular docking and SAR studies of potential H+/K+ ATPase inhibitors and anti-inflammatory agents” (Medchemcomm, 2017).
In brackets after ≈: the same amount, converted by molar mass.

How the values were obtained:
[1] = Inhibition of H+/K+-ATPase in sheep stomach parietal cells assessed as reduction in inorganic phosphate liberation using ATP as substrate measured after 10 to 15 mins; conditions: Ovis aries
Outline: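 Enzyme came from sheep fundic mucosal scrapings, homogenized in sucrose/EGTA/Hepes-Tris buffer pH 7.4, then subcellular fractionation. Basal medium: 2 mmol L–1 ATP, 50 mmol L–1 Tris-HCl pH 7.5, with K+ and HCO3 stimulation. Reaction started with ATP, run at 37 °C and stopped with cold 20% TCA. Released Pi read by Fiske–Subbarow at 660 nm. Values are means of three determinations.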

Erythrocyte = assay: Anti-inflammatory activity in human RBC assessed as inhibition of hypotonic solution-induced hemolysis after 10 mins by spectrophotometric method; assay type: functional, cell-based
Outline: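 Heparinized blood from one healthy donor (no NSAIDs for 2 weeks), washed in 0.9% saline, made into 40% (v/v) RBC stock in 10 mM sodium phosphate/154 mM NaCl, pH 7.4. Stock mixed with hypotonic buffer (50 mM NaCl, 10 mM phosphate, pH 7.4) plus sample at 20–100 μg mL–1. Incubated at room temperature, centrifuged, supernatant absorbance at 540 nm, % haemolysis inhibition versus blank.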

SMILES	IC50 [1] [µg/mL]	IC50 (Erythrocyte) [µg/mL]
Cc1cccc2nc(N/N=C\c3ccc(Oc4ccccc4)cc3)sc12	56.4 (≈ 157 µM)	60.9 (≈ 169 µM)
Cc1cccc2nc(N/N=C/CC(C)C)sc12	82.2 (≈ 332 µM)	90.7 (≈ 367 µM)
COc1ccc2[nH]c([S+]([O-])Cc3ncc(C)c(OC)c3C)nc2c1 (configuration not stated) [OMEPRAZOLE]	46.1 (≈ 134 µM)	–
Cc1cccc2nc(N/N=C\c3ccccc3)sc12	84.1 (≈ 315 µM)	80.1 (≈ 300 µM)
Cc1cccc2nc(N/N=C\c3ccc([N+](=O)[O-])cc3[N+](=O)[O-])sc12	80.6 (≈ 226 µM)	12.7 (≈ 35.7 µM)
Cc1cccc2nc(N/N=C\c3ccc(Br)cc3)sc12	60.1 (≈ 174 µM)	20.1 (≈ 58 µM)
Cc1cccc2nc(N/N=C\c3ccc(F)cc3F)sc12	70.6 (≈ 233 µM)	16.1 (≈ 53.2 µM)
COc1cc(/C=N\Nc2nc3cccc(C)c3s2)cc(OC)c1OC	12.8 (≈ 35.7 µM)	74.6 (≈ 209 µM)
Cc1cccc2nc(N/N=C\c3ccc(Cl)cc3)sc12	68.2 (≈ 226 µM)	28.7 (≈ 95.2 µM)
Cc1cccc2nc(N/N=C\c3ccc(O)cc3O)sc12	14.1 (≈ 47.2 µM)	58.2 (≈ 194 µM)
COc1cc(/C=N\Nc2nc3cccc(C)c3s2)ccc1OCc1ccccc1	42.9 (≈ 106 µM)	66.2 (≈ 164 µM)
Cc1cccc2nc(N/N=C\c3ccc(O)cc3)sc12	26.3 (≈ 92.9 µM)	60 (≈ 212 µM)
CCCCCC/C=N/Nc1nc2cccc(C)c2s1	72.1 (≈ 262 µM)	82.2 (≈ 298 µM)
Cc1cccc2nc(N/N=C\c3ccc(O)c(Br)c3)sc12	48.1 (≈ 133 µM)	52.4 (≈ 145 µM)
COc1ccc(/C=N\Nc2nc3cccc(C)c3s2)cc1	30.4 (≈ 102 µM)	72.7 (≈ 244 µM)
Cc1cccc2nc(N/N=C\c3cc(O)c(O)c(O)c3)sc12	8.99 (≈ 28.5 µM)	68.6 (≈ 217 µM)

SMILES	IC50 [1] [µg/mL]	IC50 (Erythrocyte) [µg/mL]
Cc1cccc2nc(N/N=C\c3ccc(Cl)cc3Cl)sc12	68.9 (≈ 205 µM)	18.2 (≈ 54 µM)
Cc1cccc2nc(N/N=C\c3ccc(Br)cc3Br)sc12	66.1 (≈ 156 µM)	10.1 (≈ 23.8 µM)
Cc1ccc(/C=N\Nc2nc3cccc(C)c3s2)cc1	34.2 (≈ 121 µM)	54.3 (≈ 193 µM)
COc1ccc2c(c1)c(CC(=O)O)c(C)n2C(=O)c1ccc(Cl)cc1 [INDOMETHACIN]	–	40 (≈ 112 µM)
Cc1cccc2nc(N/N=C/c3ccc[nH]3)sc12	42.6 (≈ 166 µM)	46.2 (≈ 180 µM)
Cc1cccc2nc(N/N=C/c3cccs3)sc12	30.4 (≈ 111 µM)	28.7 (≈ 105 µM)
Cc1cccc2nc(N/N=C\c3ccc([N+](=O)[O-])cc3)sc12	72.2 (≈ 231 µM)	24.1 (≈ 77.1 µM)
Cc1cccc2nc(N/N=C/c3ccco3)sc12	38.3 (≈ 149 µM)	50.1 (≈ 195 µM)
COc1cc(/C=N\Nc2nc3cccc(C)c3s2)cc(Br)c1O	42.1 (≈ 107 µM)	56.4 (≈ 144 µM)
COc1ccc(/C=N\Nc2nc3cccc(C)c3s2)c(OC)c1	20.4 (≈ 62.2 µM)	68.1 (≈ 208 µM)
Cc1cccc2nc(N/N=C\c3ccc(F)cc3)sc12	66.1 (≈ 232 µM)	32.1 (≈ 113 µM)
CC/C=N/Nc1nc2cccc(C)c2s1	80.2 (≈ 366 µM)	78.5 (≈ 358 µM)
COc1ccc(/C=N\Nc2nc3cccc(C)c3s2)cc1Br	54.4 (≈ 145 µM)	58.6 (≈ 156 µM)
Cc1cccc2nc(N/N=C\c3ccncc3)sc12	40.2 (≈ 150 µM)	54.2 (≈ 202 µM)
COc1ccc(/C=N\Nc2nc3cccc(C)c3s2)cc1O	26.2 (≈ 83.6 µM)	56.2 (≈ 179 µM)
Cc1cccc2nc(N/N=C/c3cc4ccccc4[nH]3)sc12	28.1 (≈ 91.8 µM)	30.2 (≈ 98.5 µM)
